# Results reported in ChEMBL document CHEMBL4513216, “Probing the Open Global Health Chemical Diversity Library for Multistage-Active Starting Points for Next-Generation Antimalarials” (ACS Infect Dis, 2020).
# Assay: Toxicity liver stage against HepG2, at 10uM
# Assay type: cell-based
# Design: test concentration 10 uM, cell line HepG2-A16-CD81EGFP
# Conditions: human, HepG2-A16-CD81EGFP cells; read-out: INHIBITION
# In short: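 Uninfected HepG2-A16-CD81EGFP cells, 3 × 10^3 per well, 1536-well, plated on prespotted compound at 10 μM final, parasite-free screening media added to match infected plates; puromycin 10 μM positive, DMSO 0.5% negative; run in parallel with 48 h PbLuc assay at 37 °C, 5% CO2; viability by CellTiter-Glo luminescence, normalized to controls.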
row,Structure (SMILES),cytotoxicity at 10 µM [%]
1,O=C(CN1CCN(C(=O)c2ccccc2)CC1)Nc1ncc(Br)cc1Br,8.63
2,O=C(NC[C@H]1COCc2nc3cc(F)ccc3n21)c1cccnc1,-1.23
3,CN1CCC(N2CCC[C@H]2c2nc(-c3cncnc3N)no2)CC1,-5.33
4,Cc1cccc2c1nc1n2[C@@H](CNC(=O)c2cncnc2)COC1,1.53
5,Cc1nnc(NC(=O)CSCc2cc(=O)n3ccccc3n2)s1,1.5
6,COc1cc2c(cc1OC)C(=O)C(Sc1nnc(C)o1)C2 (stereo not given),0.372
7,Cc1cc(C)c(S(=O)(=O)Nc2c(C)nc(N3CCCC3)nc2C)cc1C,3.62
8,CCOCC1C[C@@H]2OCCN(C(=O)c3ccc[nH]3)[C@H]2C1 (stereo not given in full),-1.86
9,CN1C(=O)CC2(CCN(S(=O)(=O)N(C)C)CC2)c2ccccc21,0.688
10,O=C(C[C@@H]1COC[C@H]2CN(Cc3ccncc3)C[C@@H]12)N1CCCC1,-2.3
11,CN(C)CCCNC(=O)c1ccccc1NC(=O)c1cc(Cl)ccc1Cl,-17
12,CN(C)c1nccc(C2CCN(C3CCCCC3O)CC2)n1 (stereo not given),1.98
13,Cc1ncsc1-c1nnc(C2CCN(Cc3ccccc3)CC2)o1,-6.39
14,CC(C)C(NC(=O)c1nc(N2CCOCC2)ncc1Cl)c1cccs1 (stereo not given),-44.3
15,Cc1nc(-c2cccs2)ccc1C(=O)N1CCN(CCO)CC1,-56
16,CCC(=O)Nc1ccc(F)cc1OC,-26.1
17,CN(CCOCC1CC1)C(=O)Nc1ccc([S+](C)[O-])cc1 (stereo not given),19.4
18,CC(C)c1noc(C(C)N2CCN(Cc3noc(C4CC4)n3)CC2)n1 (stereo not given),3.01
19,CC(C(=O)Nc1cccc(F)c1)N(C)CCN1CCOCC1 (stereo not given),-9.19
20,Cc1nn(C)c(C)c1S(=O)(=O)N(CC(N)=O)CC(C)C,10.5
21,CC(Oc1cc(Cl)cc(Cl)c1)C(=O)NCCOCC(N)=O (stereo not given),-5.82
22,Cn1cc(C2(C)CN(Cc3ccc(N4CCCC4)nc3)CCO2)cn1 (stereo not given),8.32

row,Structure (SMILES),cytotoxicity at 10 µM [%]
1,CS(=O)(=O)NCCNC(=O)C1(c2ccc(F)cc2)CC1,1.93
2,COCCN(CCC#N)S(=O)(=O)c1cc(F)ccc1F,-9.91
3,NC(=O)NC(=O)CCN1CCCC1c1cccc2c1OCCO2 (stereo not given),-5.35
4,O=C(CSc1ccc2c(c1)OCCO2)NS(=O)(=O)c1cc(F)ccc1F,-3.47
5,Cc1ccc(C(O)CNC(=O)c2cccnc2O)cc1 (stereo not given),11
6,Cc1n[nH]c(C2CN(C(=O)c3ccc(Cl)o3)CCO2)n1 (stereo not given),-5.59
7,Cc1cnn(CC(C)NCc2nc(-c3ccoc3)no2)c1 (stereo not given),23.3
8,Cc1nc(-c2ccsc2)ccc1C(=O)N(C)CC1CC1,2.83
9,Cc1cc(C)c(CNC(=O)NC2CCOCC2)c(=O)[nH]1,-7.05
10,Cc1occc1C(=O)NCCOc1ccc(C(F)(F)F)cn1,-7.62
11,COc1ccccc1C(C)(C)NCc1ccco1,5.95
12,CS(=O)(=O)NC1CCN(C(=O)CCn2cccn2)CC1,-7.74
13,COCCCNS(=O)(=O)c1cc(C)sc1C,-11.6
14,CCN(CC)S(=O)(=O)c1ccc(C(F)(F)F)cc1C#N,-13.4
15,CC1CCN(C(=O)Cc2ccc(S(=O)(=O)C(F)F)cc2)CC1,2.98
16,NC(=O)Nc1cc(Br)cnc1OCC(F)(F)F,8.28
17,NC(=O)c1cccc(CCNCc2cccs2)c1,1.68
18,C1CCC(N2CCCN(c3nc(C4CC4)no3)CC2)C1,-9.13
19,CCC(=O)NC1CCCN(Cc2ccc(NC(C)=O)cc2)C1 (stereo not given),-47.9
20,O=C(Nc1ccnn1Cc1ccc(Cl)cc1)C1CCS(=O)(=O)C1 (stereo not given),10.9
21,CC(CCc1ccccc1)CC(=O)NC1CCN(CC(N)=O)CC1 (stereo not given),9.04
22,CS(=O)(=O)Cc1nc(CN2CC=C(c3ccccc3)CC2)cs1,5.27

row,Structure (SMILES),cytotoxicity at 10 µM [%]
1,NC(=O)C1Cn2ccnc2C2(CCN(C(=O)c3ccncc3)CC2)O1 (stereo not given),-103
2,Cc1nc(CN2Cc3cn(C)nc3C(COCC3CC3)C2)cs1 (stereo not given),-68.9
3,CO[C@@H]1CCN(S(=O)(=O)c2cccs2)[C@H]1Cc1ccccc1,-78
4,CN(C)C(=O)NC1COC2(CCN(Cc3ccco3)CC2)C1 (stereo not given),-72.4
5,CC(=O)N1CCCC2(C1)CN(C(=O)c1ccncc1)CCO2 (stereo not given),-78.7
6,CNC(=O)[C@@]12CCO[C@@H]1CCN(S(=O)(=O)c1cccc(F)c1)C2,-73.8
7,COCCN1CCC12CCN(C(=O)c1ccc3[nH]ccc3c1)C2 (stereo not given),-82.6
8,CCOC1COC2(CCN(S(=O)(=O)c3cccc(C)c3)CC2)C1 (stereo not given),-79.8
9,CC1(C)C[C@H](CCNC(=O)c2ccncc2)c2ccccc2O1,-5.55
10,Cc1cccc(N2CCN(CCC(=O)NCc3cccnc3)CC2)c1,-9.2
11,C[C@H](NC(=O)c1cnc(-c2ccccc2)nc1O)C(N)=O,7.06
12,CNc1cc(C)nc(N2CCC3(CC2)[C@H](O)C[C@@H]3OCCN(C)C)n1,-1.26
13,Oc1cc(CN2CCC(O)(Cn3ccnc3)CC2)nc2c(Cl)cccc12,-60.8
14,COc1ncc(-c2ccc(O)cc2)c(OC)n1,-2.42
15,Cc1ccc(CN(Cc2ccccn2)C(=O)C2CCCCCN2C)s1 (stereo not given),-20.2
16,CN(Cc1ccncn1)C(=O)c1cccc(CCC(C)(C)O)c1,-4.27
17,CN(Cc1nc(Cc2cccc(C(F)(F)F)c2)no1)C(C1CC1)C1CC1,0.92
18,NCC1Cc2cccc(-c3ccc(O)c(F)c3)c2O1 (stereo not given),-40.2
19,CN(Cc1cnc(N)nc1)C(=O)c1coc(COc2ccccc2)n1,1.58
20,Cc1cc(CN2CCC(CNC(=O)Cc3ccc(F)cc3)C2)[nH]n1 (stereo not given),-139
21,CCOc1cccc(CN2CCCn3nc(CNS(C)(=O)=O)cc3C2)c1,-4.01
22,COc1cccc2c1OCCCN(c1nc(N)nc3c1CCNC3)C2,0.944

row,Structure (SMILES),cytotoxicity at 10 µM [%]
1,CC(C)[C@@H]1CN(CC(=O)NCc2ccco2)C[C@H]1NS(=O)(=O)N(C)C,6.11
2,COCC(=O)N1CCCC1c1ccc(C(=O)NCCN2CCCCC2)s1 (stereo not given),4.26
3,C[C@@H]1CN(CC(C)(C)N2CCOCC2)CC[C@@]1(O)C1CCOCC1,-1.71
4,O=C(c1cccnc1)N1CCC(Oc2cccc(C(F)(F)F)c2)CC1,7.19
5,O=C(NC1CCOCC1)c1cccc(C2CCCNC2)c1 (stereo not given),2.58
6,Cc1nc(-c2c(-c3ccccc3)ncn2CCCN2CCOCC2)c[nH]1,-6.76
7,Cc1cnn(CC(=O)N2CCC3(CCC(=O)N(CC(C)O)C3)CC2)c1 (stereo not given),3.05
8,Cc1ncccc1OC1(C(=O)NCCC2CCCN2C)CCNCC1 (stereo not given),2.18
9,O=C(COCC(F)(F)C(F)F)N1CCC2(CCCN(CC3CC3)C2=O)C1 (stereo not given),4.46
10,O=C(CN1CCCCC1)Nc1ncc(Br)cc1Br,-9.58
11,CN(c1ccncn1)C1CC2(CCN(C(=O)c3ccsc3)C2)C1 (stereo not given),4.02
12,CCn1cnnc1CNC(=O)N1CCN(c2nccs2)CC1,-2.72
13,Cc1ccc(-c2nc(C(=O)N(C)C3CCN(C)CC3)cs2)c(C)c1,-7.07
14,CC(C(=O)N1CCCN(Cc2ccc(C#N)cc2)CC1)n1cncn1 (stereo not given),2.6
15,CCn1cnnc1C1CCN(C(=O)c2cnc(C)s2)CC1,-8.45
16,c1cn(-c2ccc(CN3CCOC(Cn4cncn4)C3)cc2)cn1 (stereo not given),1.25
17,Cc1nn(-c2ccccc2)cc1C(=O)N1CCCC(n2ccnc2C)C1 (stereo not given),-3.11
18,Cc1cc(C)c(CNC(=O)N2CCCC2c2cccc(F)c2)c(=O)[nH]1 (stereo not given),5.22
19,CCOc1cccc2c1OCC(C(=O)NS(=O)(=O)c1ccc(Cl)s1)=C2,-3.21
20,Cc1nc(C)n(CC2CCCCN2c2ncnc3ccsc23)n1 (stereo not given),-2.04
21,O=C(NCCOc1ccc2c(c1)CCC2)N1CCS(=O)(=O)CC1,-1.71
22,c1cnnc(N2CCCC2CNCc2nc(-c3ccsc3)no2)c1 (stereo not given),-7.7

row,Structure (SMILES),cytotoxicity at 10 µM [%]
1,COc1cccc(COCC(=O)N2CCCC(N3CCCC3)CC2)c1 (stereo not given),-4.82
2,Cc1nn(C)c(N2CCOCC2)c1CNC1CCN(C(C)(C)C)CC1,-3.66
3,Cn1c(NCC(O)c2ccc(F)cc2F)c(C#N)c(=O)n(C)c1=O (stereo not given),-10.9
4,CC1=NN(c2ccc(C(=O)N3CCCC(n4ccnc4)C3)cc2)CC1 (stereo not given),-15.6
5,COc1ncccc1CNc1cc(N2CCCC2CO)ncn1 (stereo not given),-12.6
6,c1ncn(CC2CN(Cc3noc(C4CC4)n3)CCO2)n1 (stereo not given),1.59
7,CC(C)Oc1ncccc1CNC(=O)c1cc[nH]n1,-9.12
8,Cc1nc(C)n(C2CCCN(C(=O)c3ccc(N(C)C)nn3)C2)n1 (stereo not given),0.722
9,Cc1ncccc1-c1cc2cccnc2n1CCCNC(=O)C(C)(C)C,12.8
10,Cc1ccc(CN(CCN(C)C)Cc2c(C)nc3sccn23)o1,3.08
11,CCN(C(=O)c1ccc2nnc(C3CCN(C)C3)n2c1)C(C)C (stereo not given),-112
12,c1cncc(CN2CCN3C[C@H](Oc4cncnc4)C[C@H]3C2)c1,-100
13,O=C(C1=CCCCC1)N1CCO[C@H]2[C@H](Oc3ccccn3)CC[C@@H]21,5.08
14,Cc1cccc(CN2CCCC3(CCN(CC(=O)N(C)C)C3=O)C2)n1 (stereo not given),-119
15,O=C(N[C@H]1CN(Cc2cccs2)[C@@H]2CCCO[C@H]12)c1cccnc1,-5.24
16,COC(=O)CN1CC2(CCNCC2)COc2ccccc2S1(=O)=O,-11.7
17,Cc1ccc(CN2CCc3onc(COc4cccnc4)c3C2)s1,5.98
18,c1ccc(NCc2cnc3n2CCN(CC2CCOC2)CC3)nc1 (stereo not given),-76.5
19,O=C(c1ccncc1)N1CCc2ncnc(C3CC3)c2CC1,-75.6
20,O=C(NCc1ccco1)[C@@]12CCO[C@@H]1CCN(c1ncccn1)C2,0.864
21,COc1cccc(CSC=C2Nc3ccccc3S(=O)(=O)N2)c1,3.7
22,N#Cc1ccccc1C(=O)N1C[C@@H]2CC[C@H]1CN(Cc1ccccc1)C2,1.43
